The source of these data is ChEMBL document CHEMBL1158758, “Cassane- and norcassane-type diterpenes from Caesalpinia crista of Indonesia and their antimalarial activity against the growth of Plasmodium falciparum” (J Nat Prod, 2005).

The experiment deals with Plasmodium falciparum. Put plainly: Antimalarial activity against Plasmodium falciparum FCR3/A2. The note with it: FCR-3. Type of experiment: functional, organism-based. The method, boiled down: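 P. falciparum FCR-3/A2 clone cultured in vitro in 24-well plates across a wide concentration range of each compound. Compounds held as 10^-2 M DMSO stocks at -20 °C (stock, not final). Daily blood smears tracked parasite growth. IC50 (50% growth inhibition vs untreated control) came from linear regression of concentration–response data.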

pIC50: −log10 of the molar value.

`CC(=O)O[C@H]1C[C@@H](OC(C)=O)C(C)(C)[C@]2(O)CC[C@H]3C(=O)c4ccoc4C[C@@H]3[C@@]12C` [NORCAESALPININ B] had a pIC50 of 6.59.

As for `CC(=O)O[C@H]1[C@@H](OC(C)=O)C(C)(C)[C@]2(O)CCc3c(cc4occc4c3C)[C@@]2(C)[C@H]1OC(C)=O`, the pIC50 is 5.19. Molecule `C=C1c2ccoc2C[C@H]2[C@H]1CC[C@@]1(O)C(C)(C)[C@H](OC(C)=O)[C@H](OC(C)=O)[C@H](OC(C)=O)[C@]21C` gave a pIC50 of 6.70. This pIC50 lies 1.51 log units higher than the previous one.

As for `CC(=O)O[C@H]1[C@@H](OC(C)=O)C(C)(C)[C@]2(O)CC[C@H]3C(=O)c4ccoc4C[C@@H]3[C@@]2(C)[C@H]1OC(C)=O` [3-O-ACETYLNORCAESALPININ A], the pIC50 is 5.70. Next, `C=C1c2ccoc2C[C@H]2[C@H]1CC[C@@]1(O)C(C)(C)[C@H](OC(C)=O)C[C@H](OC(C)=O)[C@]21C` [CAESALPININ C]: 6.12; `COC(=O)[C@@H]1c2ccoc2C[C@H]2[C@H]1C[C@H](OC(C)=O)[C@@]1(O)C(C)(C)CCC(=O)[C@]21C` [CAESALPININ F]: 6.19. The molecule `CC(=O)O[C@H]1CC(C)(C)[C@]2(O)CCc3c(cc4occc4c3C)[C@@]2(C)[C@H]1OC(C)=O` had a pIC50 of 7.01. This pIC50 lies 0.82 log units higher than the previous one. The result for `CC(=O)O[C@H]1C[C@@H](OC(C)=O)C(C)(C)[C@]2(O)CCc3c(cc4occc4c3C)[C@@]12C` [CAESALDEKARINE] reads 5.40; that for `COC(=O)[C@@H]1c2ccoc2C[C@H]2[C@H]1C[C@H](OC(C)=O)[C@@]1(O)C(C)(C)CC[C@H](OC(C)=O)[C@]21C` [CAESALPININ E], 5.19; that for `CC(=O)O[C@H]1CC(C)(C)[C@]2(O)CC[C@H]3C(=O)c4ccoc4C[C@@H]3[C@@]2(C)[C@H]1OC(C)=O` [NORCAESALPININ A], 6.10. Next, `CC1(C)CC[C@H](O)[C@]2(C)[C@H]3Cc4occc4[C@H]4C(=O)O[C@@H](C[C@@]12O)[C@@H]43` [CAESALMIN G]: under 5.00; `CC(=O)O[C@H]1CCC(C)(C)[C@]2(O)[C@@H](OC(C)=O)[C@@H]3OC(=O)[C@@H]4c5ccoc5C[C@@H]([C@@H]34)[C@@]12C` [CAESALPININ D]: 6.10. In turn, `CC(=O)O[C@H]1CC(C)(C)[C@]2(O)CCc3c(cc(O)c(C=O)c3C)[C@@]2(C)[C@H]1OC(C)=O` [NORCAESALPININ C] showed a pIC50 of 5.30.

As for `COC(=O)[C@@H]1c2ccoc2C[C@H]2[C@H]1[C@@H](OC(C)=O)C[C@@]1(O)C(C)(C)CC[C@H](OC(C)=O)[C@]21C` [ACETOXYBONDUCELLPIN C], the pIC50 was 6.22. The result for `CC(=O)O[C@H]1CCC(C)(C)[C@]2(O)C[C@H](O)[C@H]3C(=O)c4ccoc4C[C@@H]3[C@@]12C` [NORCAESALPININ E] reads 7.05; that for `CC(=O)O[C@H]1CCC(C)(C)[C@]2(O)C[C@@H]3OC(=O)[C@@H]4c5ccoc5C[C@@H]([C@@H]34)[C@@]12C` [CAESALMIN B], 6.10.

For orientation: pIC50 means −log10 of the IC50, conventionally taken in molar units. A low value points to a large IC50.
